Values after ≈ are worked out from the molar mass of the structure shown.
What was measured:
Syrian golden hamster [1] = assay: Cmax in golden syrian hamster assessed as liver triphosphate level at 5 mg/kg, po by LC/MS/MS analysis; format: ADME, organism-based, Mesocricetus auratus; parameters: dose 5 mg/kg, route oral; conditions: in vivo
Method in brief: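 Groups of 12 Golden Syrian hamsters were dosed orally at 5 mg-equiv/kg. Vehicle was EtOH/PEG400/water buffered with 50 mM pH 4 citrate at 2.5 mg-equiv/mL. Liver was homogenized in four volumes of ice-cold 0.1% KOH/67 mM EDTA in 70% MeOH containing 0.25 μM Cl-ATP, then centrifuged, dried and reconstituted in 1 mM ammonium phosphate pH 7.0. Triphosphate was measured by LC/MS/MS, with endogenous ATP checked for sample stability.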

[2] = Cytotoxicity against human HuH7 cells after 3 days by fluorescence assay; format: cell-based; conditions: Huh-7 cells
Method in brief: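 Huh-7 HCV replicon cells were seeded at 2000 cells/well in medium without Geneticin. Compounds were added as ten-point 1:3 DMSO dilutions in quadruplicate (final DMSO 0.44%), with […] as the 100% cytotoxicity control. After 3 days at 37 °C, cells were washed and given 400 nM calcein AM for 30 min at RT, and fluorescence read at ex 490/em 520 nm. Signal was normalized to DMSO and puromycin wells, and CC50 taken from a four-parameter Hill fit.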

[3] = Permeability across basolateral to apical side in human Caco2 cells at 10 uM after 1 to 2 hrs by LC/MS/MS analysis; format: ADME, cell-based; conditions: Caco-2, read-out: permeability
Method in brief: (§1)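 Caco-2 monolayers were grown at least 21 days, and membrane integrity was checked by TEER after buffer equilibration. Test compound was dosed at 10 μM on the apical or basolateral side, in duplicate wells. Receiver samples at 1 and 2 h were precipitated with acetonitrile plus internal standard and run by LC/MS/MS.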

Hepatitis C virus [4] = assay: Antiviral activity against HCV genotype 1b infected in human HuH7 cells assessed as inhibition of viral replication after 3 days by luminescence assay; format: functional, organism-based, Hepacivirus hominis; conditions: Huh-7, 72 h
Method in brief: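 Multiplex replicon assay carrying a renilla luciferase reporter, with stable GT1b, 1a and 2a replicons and chimeric 2b, 3a, 4a, 5a and 6a replicons. 2000 replicon cells/well in medium without Geneticin. Ten-step 1:3 serial dilutions, four replicates, 0.44% DMSO final. Incubated 3 days at 37 °C, 5% CO₂. Luminescence normalised to DMSO wells and to protease-inhibitor (ITMN-191) wells. EC50 from a four-parameter Hill fit.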

Syrian golden hamster [5] = assay: Cmax in golden syrian hamster assessed as liver triphosphate level at 1 mg/kg, iv by LC/MS/MS analysis; format: ADME, organism-based, Mesocricetus auratus; parameters: dose 1 mg/kg, route intravenous; conditions: in vivo
Method in brief: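 Golden Syrian hamsters in groups of 12, dosed iv at 1 mg-equiv/kg in EtOH/PEG400/water adjusted to pH 4 with HCl (0.5 mg-equiv/mL). Liver homogenised in ice-cold 70% MeOH with 0.1% KOH, 67 mM EDTA and 0.25 μM Cl-ATP internal standard, then centrifuged, dried and reconstituted. Triphosphate measured by LC/MS/MS; endogenous ATP checked for sample stability.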

[6] = Permeability across apical to basolateral side in human Caco2 cells at 10 uM after 1 to 2 hrs by LC/MS/MS analysis; format: ADME, cell-based; conditions: Caco-2, read-out: permeability; method in brief: as §1
[7] = Oral bioavailability in golden syrian hamster at 5 mg/kg; format: ADME, organism-based, Mesocricetus auratus; conditions: in vivo
[8] = Metabolic stability in human liver S9 fraction assessed as extraction at 2 uM after 90 mins by LC/MS/MS analysis; format: ADME, subcellular; conditions: read-out: Stability
Method in brief: (§2)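 Compound at 2 μM was incubated with human intestinal or hepatic S9 fraction plus NADPH and UDPGA for 90 min at 37 °C. Time-point samples were quenched in aqueous acetonitrile/methanol with internal standard and analysed by LC/MS/MS. Half-life came from an exponential first-order fit, and hepatic extraction was predicted from half-life using the well-stirred model.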

[9] = Aqueous solubility of the compound in phosphate buffer at pH 7 by reverse-phase UPLC-UV method; format: physicochemical
Method in brief: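 Excess solid was suspended in pH 7 phosphate buffer at ambient temperature, sonicated, then stirred for at least 2 h. After centrifugation, the supernatant was quantified by reverse-phase UPLC-UV.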

[10] = Lipophilicity, log D of the compound by HPLC/UV method; format: physicochemical
Method in brief: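 A 10 mM DMSO stock was diluted 1:100 into 1:1 acetonitrile/water, shaken 30 min, and analysed by HPLC/UV on a C18 column with 20 mM ammonium acetate/acetonitrile mobile phase.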

[11] = Half life in human intestinal S9 fraction at 2 uM by LC/MS/MS analysis; format: ADME, Intestine; method in brief: as §2
Hepatocyte = assay: Prodrug coversion in human hepatocytes assessed as triphosphate formation assesed per million cells at 10 uM incubated for 1 hr followed by compound washout by liquid chromatography coupled with mass spectrometry; format: ADME, cell-based; parameters: dose 10 uM
Method in brief: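 Confluent primary human hepatocytes (0.88 × 10⁶ cells/well, Williams E medium) were exposed to 10 μM compound for 1 h, then to drug-free medium for 23 h. Cells were collected during and after exposure and extracted. Triphosphate was quantified by LC/MS/MS and expressed per million cells.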

Hepatitis C virus [12] = assay: Selectivity ratio of EC50 for HCV harboring NS5B RNA dependent RNA polymerase S282T mutant to EC50 for wild-type HCV; format: functional, Hepacivirus hominis
Huh-7 = assay: Prodrug coversion in human HuH7 cells assessed as triphosphate formation at 10 uM after 24 hrs by liquid chromatography coupled with mass spectrometry; format: ADME, cell-based; conditions: huh-7, 24 h
Method in brief: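 Huh-7 cells carrying the GT1b replicon, grown to confluency in 12-well plates (0.88 × 10⁶ cells/well). Exposed 24 h to 10 μM compound, then washed with ice-cold saline and extracted overnight in frozen 70% methanol. Dried extract resuspended in 1 mM ammonium phosphate pH 8.5. Triphosphate quantified by LC/triple-quadrupole MS.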

[13] = biological target: DNA-directed RNA polymerase, mitochondrial (Homo sapiens) (UniProt O00411); assay: Inhibition of mitochondrial RNA polymerase (unknown origin) assessed as inhibition of single nucleotide incorporation; conditions: concentration not given here
Method in brief: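 Reactions started with 500 μM (final) natural NTP or NTP analog. Time-point aliquots were quenched in EDTA/formamide, heated to 65 °C, resolved on 20% polyacrylamide/8 M urea gels, and product formation quantified by phosphorimaging.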

[14] = AUC (0 to infinity) in jagular vein cannulated beagle dog at 0.5 mg/kg, iv by LC/MS/MS analysis; format: ADME, organism-based, Canis lupus familiaris; parameters: time infinity, dose 0.5 mg/kg, route intravenous; conditions: plasma
Method in brief: (§3)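 Naive male beagle dogs got a single intravenous infusion of 0.5 mg/kg in EtOH/PEG 400/water 5/20/75, adjusted to pH 4 with HCl. EDTA-K3 blood was collected over 24 h and plasma isolated. Plasma was precipitated with acetonitrile to a final 60%, filtered, dried, reconstituted in 20% acetonitrile and analysed.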

[15] = Oral absorption in beagle dog at 5 mg/kg, po by LC/MS/MS analysis; format: ADME, organism-based, Canis lupus familiaris; parameters: dose 5 mg/kg, route oral; conditions: in vivo
Method in brief: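 Naive male beagle dogs were dosed once, orally at 5 mg/kg in EtOH/PEG 400/50 mM citrate buffer pH 4 (5/40/55), or intravenously at 0.5 mg/kg for reference. Plasma was sampled over 24 h and processed by acetonitrile precipitation. Bioavailability %F = AUC_po × Dose_iv / (AUC_iv × Dose_po).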

[16] = Metabolic stability in serum (unknown origin); format: ADME
[17] = AUC (0 to infinity) in portal vein cannulated beagle dog at 0.5 mg/kg, iv by LC/MS/MS analysis; format: ADME, organism-based, Canis lupus familiaris; parameters: time infinity, dose 0.5 mg/kg, route intravenous; conditions: plasma; method in brief: as §3

DNA-directed RNA polymerase, mitochondrial (Homo sapiens), sequence (O00411 whole entry): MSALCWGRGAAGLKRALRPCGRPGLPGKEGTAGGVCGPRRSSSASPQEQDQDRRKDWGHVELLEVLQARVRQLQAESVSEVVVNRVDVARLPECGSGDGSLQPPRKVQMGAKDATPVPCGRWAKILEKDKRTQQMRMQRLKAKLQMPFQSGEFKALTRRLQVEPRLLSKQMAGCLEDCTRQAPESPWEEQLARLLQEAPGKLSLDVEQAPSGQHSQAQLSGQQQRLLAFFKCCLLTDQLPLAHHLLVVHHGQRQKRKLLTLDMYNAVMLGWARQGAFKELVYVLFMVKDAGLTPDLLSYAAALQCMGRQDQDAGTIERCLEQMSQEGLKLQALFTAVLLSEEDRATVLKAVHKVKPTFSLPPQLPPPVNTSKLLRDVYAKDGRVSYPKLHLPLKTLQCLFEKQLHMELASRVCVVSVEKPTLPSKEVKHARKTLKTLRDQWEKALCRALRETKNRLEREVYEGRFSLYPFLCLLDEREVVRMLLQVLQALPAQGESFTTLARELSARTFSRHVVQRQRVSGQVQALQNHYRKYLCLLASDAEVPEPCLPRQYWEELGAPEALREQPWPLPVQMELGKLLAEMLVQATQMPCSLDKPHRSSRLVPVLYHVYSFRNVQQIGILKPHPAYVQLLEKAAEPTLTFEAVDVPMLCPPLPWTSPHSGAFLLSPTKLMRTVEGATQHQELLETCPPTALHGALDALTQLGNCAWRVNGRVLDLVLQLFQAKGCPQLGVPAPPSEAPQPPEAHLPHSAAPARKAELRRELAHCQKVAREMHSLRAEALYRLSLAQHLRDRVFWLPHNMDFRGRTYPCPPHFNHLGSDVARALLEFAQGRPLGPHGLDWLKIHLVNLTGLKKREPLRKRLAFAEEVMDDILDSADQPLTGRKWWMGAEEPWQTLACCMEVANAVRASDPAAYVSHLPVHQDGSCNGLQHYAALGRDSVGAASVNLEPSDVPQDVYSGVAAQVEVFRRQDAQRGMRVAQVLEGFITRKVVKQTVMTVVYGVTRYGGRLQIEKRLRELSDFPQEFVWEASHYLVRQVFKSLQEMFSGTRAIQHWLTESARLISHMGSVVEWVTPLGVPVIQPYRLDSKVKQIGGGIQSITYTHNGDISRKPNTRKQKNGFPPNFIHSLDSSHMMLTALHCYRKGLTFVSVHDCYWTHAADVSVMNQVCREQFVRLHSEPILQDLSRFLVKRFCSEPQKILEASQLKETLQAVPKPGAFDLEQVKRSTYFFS

Structure (SMILES) | Cmax (Syrian golden hamster [1]) [nM] | CC50 at 72 h [2] [nM] | Papp B→A at 10 µM [3] [×10⁻⁶ cm/s] | EC50 (Hepatitis C virus [4]) [nM] | Cmax (Syrian golden hamster [5]) [nM] | Papp A→B at 10 µM [6] [×10⁻⁶ cm/s] | bioavailability [7] [%] | hepatic extraction ratio at 1.5 h, 2 µM [8] | solubility [9] [µg/mL] | logD [10] | half-life at 2 µM [11] [h] | Drug metabolism (Hepatocyte) | Ratio EC50 (Hepatitis C virus [12]) | Drug metabolism (Huh-7) [µM] | inhibition [13] [%] | AUC(0-inf) [14] [µM·h] | Fa [15] [%] | Stability [16] | AUC(0-inf) [17] [µM·h]
CCOC(=O)[C@H](C)NP(=O)(OC[C@H]1O[C@@](C#N)(c2ccc3c(N)ncnn23)[C@](C)(O)[C@@H]1O)Oc1ccccc1 (stereo partly drawn) | 570 | > 89000 | 2.98 | 1450 | 4480 | 0.17 | 2.5 | 0.89 | 108 (≈ 193 µM) | 1.6 | 1.15 |  |  |  |  |  |  |  | 
C[C@H](NP(=O)(OC[C@H]1O[C@@](C#N)(c2ccc3c(N)ncnn23)[C@](C)(O)[C@@H]1O)Oc1ccccc1)C(=O)OC1CCCC1 (stereo partly drawn) | 840 | > 89000 | 5.86 | 450 | 2800 | 0.37 | 6 | 0.95 | 10 (≈ 16.7 µM) | 2.2 | 0.5 | Active |  |  |  |  |  |  | 
C[C@H](NP(=O)(OC[C@H]1O[C@@](C#N)(c2ccc3c(N)ncnn23)[C@](C)(O)[C@@H]1O)Oc1ccccc1)C(=O)OCc1ccccc1 (stereo partly drawn) | 860 | 63000 | 25.3 | 330 |  | 3.35 |  | 0.93 | 0.05 (≈ 0.0803 µM) | 2.2 | 2.15 |  |  |  |  |  |  |  | 
C[C@@]1(O)[C@H](O)[C@@H](CO)O[C@H]1n1ccc2c(N)ncnc21 [BETA-2'-C-METHYL-7-DEAZA-ADENOSINE] |  |  |  |  |  |  |  |  |  |  |  |  | >95 |  |  |  |  |  | 
C[C@@]1(O)[C@H](O)[C@@H](CO)O[C@@]1(C#N)c1ccc2c(N)ncnn12 |  |  |  | > 89000 |  |  |  |  |  |  |  |  |  | < 0.5 | 0.03 |  |  |  | 
CC(C)OC(=O)[C@H](C)NP(=O)(OC[C@H]1O[C@@](C#N)(c2ccc3c(N)ncnn23)[C@](C)(O)[C@@H]1O)Oc1ccccc1 (stereo partly drawn) | 530 | > 89000 | 8.92 | 1050 | 5650 | 0.16 | 1.9 | 0.9 | 306 (≈ 533 µM) | 1.8 | > 10.2 |  |  | 20 |  | 0.16 | 10 | Stable | 0.99
C#C[C@@]1(c2ccc3c(N)ncnn23)O[C@H](CO)[C@@H](O)[C@@]1(C)O |  |  |  | > 89000 |  |  |  |  |  |  |  |  |  |  |  |  |  |  | 
